Laboratory results reported in ChEMBL document CHEMBL4680075, “Small-Molecule CD4-Mimics: Structure-Based Optimization of HIV-1 Entry Inhibition” (ACS Med Chem Lett, 2016).

Columns and labels:
[1] = test system: Human immunodeficiency virus 1; assay: Antiviral activity against HIV1 JRFL infected in dog Cf2Th/CD4-CCR5 cells assessed as inhibition of viral entry incubated for 30 mins prior to infection and measured after 48 hrs post infection by luciferase reporter gene assay; assay type: functional, organism-based; settings: Human immunodeficiency virus 1, JRFL
Summary of the method: (§1)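 Cf2Th-CD4/CCR5 target cells infected with recombinant luciferase-expressing HIV-1 pseudoviruses bearing the indicated strain's envelope glycoproteins, with compound at increasing concentrations; infection read as target-cell luciferase activity, expressed as percent of infection without compound; IC50 derived from this.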

[2] = test system: Human immunodeficiency virus 1; assay: Antiviral activity against HIV1 YU-2 infected in dog Cf2Th/CD4-CCR5 cells assessed as inhibition of viral entry incubated for 30 mins prior to infection and measured after 48 hrs post infection by luciferase reporter gene assay; assay type: functional, organism-based; settings: Human immunodeficiency virus 1, YU-2, Cf2Th-CCR5; summary of the method: as §1
[3] = test system: Human immunodeficiency virus 1; assay: Antiviral activity against HIV1 AD8 infected in dog Cf2Th/CD4-CCR5 cells assessed as inhibition of viral entry incubated for 30 mins prior to infection and measured after 48 hrs post infection by luciferase reporter gene assay; assay type: functional, organism-based; settings: Human immunodeficiency virus 1, AD8, Cf2Th-CCR5; summary of the method: as §1
[4] = test system: Human immunodeficiency virus 1; assay: Antiviral activity against HIV1 pseudotyped with A-MLV envelop glycoprotein infected in dog Cf2Th/CD4-CCR5 cells assessed as inhibition of viral entry incubated for 30 mins prior to infection and measured after 48 hrs post infection by luciferase reporter gene assay; assay type: functional, organism-based; settings: Human immunodeficiency virus 1, Cf2Th-CCR5
Summary of the method: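 Control counterscreen: Cf2Th-CD4/CCR5 cells infected with luciferase-expressing HIV-1 pseudotyped with amphotropic murine leukemia virus envelope glycoproteins, compound at increasing concentrations; luciferase activity in target cells as percent of no-compound infection; IC50 from this.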

[5] = Binding affinity to HIV1 YU-2 gp120 by isothermal titration calorimetric analysis; parameters: species or system Human immunodeficiency virus 1
[6] = test system: Human immunodeficiency virus 1; assay: Binding affinity to HIV1 YU-2 gp120 assessed as change in gibbs free energy by isothermal titration calorimetric analysis
[7] = test system: Human immunodeficiency virus 1; assay: Binding affinity to HIV1 YU-2 gp120 assessed as change in enthalpy by isothermal titration calorimetric analysis
[8] = test system: Human immunodeficiency virus 1; assay: Binding affinity to HIV1 YU-2 gp120 assessed as change in entropy by isothermal titration calorimetric analysis
[9] = test system: Human immunodeficiency virus 1; assay: Antiviral activity against HIV1 Clade B infected in human TZM-bl cells assessed as inhibition of viral entry incubated for 30 mins prior to infection and measured after 48 hrs post infection by luciferase reporter gene assay; assay type: functional, organism-based; settings: Human immunodeficiency virus 1, Clade B
[10] = test system: Human immunodeficiency virus 1; assay: Antiviral activity against HIV1 Clade C infected in human TZM-bl cells assessed as inhibition of viral entry incubated for 30 mins prior to infection and measured after 48 hrs post infection by luciferase reporter gene assay; assay type: functional, organism-based; settings: Human immunodeficiency virus 1, Clade C

IC50 [1] [µM] | IC50 [2] [µM] | IC50 [3] [µM] | IC50 [4] [µM] | Kd [5] [µM] | deltaG [6] [kcal/mol] | deltaH [7] [kcal/mol] | -TdeltaS [8] [kcal/mol] | IC50 [9] [µM] | IC50 [10] [µM] | Compound
37.3 | 2.1 | 6.7 | > 100 | 0.024 | -10.4 | -28.2 | 17.8 |  |  | CNCc1ccc2c(c1)[C@H](NC(=O)C(=O)Nc1ccc(Cl)c(F)c1)[C@@H](CNC(=N)N)C2
> 100 | 87.8 | > 100 | > 100 | 3.4 | -7.5 | -11.3 | 3.8 |  |  | CNCc1ccc2c(c1)[C@@H](NC(=O)C(=O)Nc1ccc(Cl)c(F)c1)[C@H](CNC(=N)N)C2
66.8 | 3.8 | 8.5 | 94.3 | 0.11 | -9.5 | -17.9 | 8.4 |  |  | N=C(N)NC[C@H]1Cc2ccccc2[C@@H]1NC(=O)C(=O)Nc1ccc(Cl)c(F)c1
19.7 | 1.6 | 1.2 | 83.7 | 0.095 | -9.6 | -14.2 | 4.6 |  |  | CN(Cc1ccc2c(c1)[C@H](NC(=O)C(=O)Nc1ccc(Cl)c(F)c1)[C@@H](CNC(=N)N)C2)C(=N)N
14.5 | 1.3 | 3.1 | > 100 | 0.047 | -10 | -20.7 | 10.7 | 3.5 | 17 | CNCc1ccc2c(c1)C[C@H](CNC(=N)N)[C@H]2NC(=O)C(=O)Nc1ccc(Cl)c(F)c1
> 100 | 21 |  | > 100 | 1.2 | -8.1 | -13.2 | 5.1 |  |  | CNCc1ccc2c(c1)C[C@@H](CNC(=N)N)[C@@H]2NC(=O)C(=O)Nc1ccc(Cl)c(F)c1
6.1 | 0.8 | 1.6 | > 100 | 0.095 | -9.6 | -15.4 | 5.8 |  |  | CN(Cc1ccc2c(c1)C[C@H](CNC(=N)N)[C@H]2NC(=O)C(=O)Nc1ccc(Cl)c(F)c1)C(=N)N
